In the RNAGym collection of RNA variant scans (doi:10.1126/science.aae0568):
Variants at the floor of the assay were thinned out.

B1: tRNA (parent)
chain: GUUCCGUUGGCGUAAUGGUAACGCGUCUCCCUCCUAAGGAGAAGACUGCGGGUUCGAGUCCCGUACGGAACG

Variants of: B1
Experiment: yeast fitness relative to wild type (ratio to wild type); higher = fitter; tRNA-Arg(CCU), competitive growth, 37 C, YPD
Outline: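 Gene amplicons from the start population and from each of six end populations were read by 100-nucleotide paired-end sequencing. Those end populations came from pooled Saccharomyces cerevisiae strains carrying tRNA-Arg(CCU) gene variants at the native locus, competed in YPD at 37°C for 24 hours. Fitness relative to wild type was worked out from changes in genotype frequencies. Genotypes needed ≥ 100 starting reads, and estimates < 0.5 were set to 0.5.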
For U3A C11U A20G, the yeast fitness was 0.654. In the case of U3C A15G C30G G56A G63C G67A, the yeast fitness is reported as no more than 0.5. For U3A U7G A14U G25A G41C C46U, the yeast fitness was no more than 0.5. U3A G25A G58C C66U gave a yeast fitness of 0.596. In the case of U3C C4U A21G C46A, the yeast fitness is reported as 0.628. Variant U3A U16C C33G C66G has a yeast fitness of 0.664. With U3A A42U A43G G48C U53A A69C the yeast fitness was no more than 0.5. For U3A C30G G68A, the yeast fitness was no more than 0.5. For U3A C49G, the yeast fitness was 0.792. For U3A C49A, the yeast fitness was 0.609. U3A C49U showed a yeast fitness of 0.954. With U3A C60A the yeast fitness was 0.677. Work on U3A G12A yielded a yeast fitness of 0.826. U3A G12C showed a yeast fitness of 0.635. Variant U3A U19C C24U A37G C60G has a yeast fitness of no more than 0.5. In the case of U3A G10C A36U A40C A57C, the yeast fitness is reported as no more than 0.5. U3A A65U showed a yeast fitness of 0.704. Work on U3A A65G yielded a yeast fitness of 0.899. U3A C4U G25C G63C showed a yeast fitness of no more than 0.5. Work on U3A G12C A21C A36C A70U yielded a yeast fitness of 0.553. Work on U3C C5G C34A A37U G44A G51A C55A yielded a yeast fitness of no more than 0.5. Work on U3A A65C A70C yielded a yeast fitness of 0.679. In the case of U3A G44A, the yeast fitness is reported as 0.807. In the case of U3A G12C U13C C49U G56C, the yeast fitness is reported as no more than 0.5. With U3A C46A G67U the yeast fitness was 0.603. Variant U3A C27G A69C has a yeast fitness of no more than 0.5. In the case of U3A C22U G39A, the yeast fitness is reported as no more than 0.5. Work on U3A C24A C30U C62U yielded a yeast fitness of no more than 0.5. U3A C30G C33U G67U gave a yeast fitness of no more than 0.5. Work on U3A C5G A14G C24A G51C G52C yielded a yeast fitness of no more than 0.5. U3A C4U C33U C61A showed a yeast fitness of no more than 0.5. U3A A43U C66U gave a yeast fitness of 0.635. U3A C24G C31U G52C gave a yeast fitness of no more than 0.5. With U3A U16C A20C the yeast fitness was no more than 0.5. In the case of U3C C4U U64A, the yeast fitness is reported as 0.617. Variant U3A C55G A65C has a yeast fitness of no more than 0.5. U3A C5G C29G A36C U53G showed a yeast fitness of no more than 0.5. Work on U3A G9A A14C C55G yielded a yeast fitness of no more than 0.5. Variant U3A G44A C55U has a yeast fitness of no more than 0.5. In the case of U3A C27G C31U C33U A42C A70U, the yeast fitness is reported as no more than 0.5. U3A G9A C62G C66G showed a yeast fitness of no more than 0.5. U3C A15C A36U gave a yeast fitness of no more than 0.5. Work on U3C A36U G39A G52A yielded a yeast fitness of no more than 0.5. Variant U3C A15U U16G U19A A43C A57U has a yeast fitness of no more than 0.5. Work on U3A G9A yielded a yeast fitness of 0.977. U3A G9C gave a yeast fitness of 0.567. Work on U3C A37C A57G G68C yielded a yeast fitness of no more than 0.5. Variant U3A G9A A14C has a yeast fitness of 0.551. U3A U19A C33U G52C A65G showed a yeast fitness of no more than 0.5. Work on U3A C4U U13A G51A yielded a yeast fitness of no more than 0.5. With U3A A57G the yeast fitness was 0.776. For U3A A57U, the yeast fitness was 0.754. For U3C A57G, the yeast fitness was 0.714. U3A C11G gave a yeast fitness of 0.643. With U3A C11A the yeast fitness was 0.607. U3A C4G G41A G63C C66A gave a yeast fitness of 0.576. With U3C A37G A42C A65C A69C the yeast fitness was no more than 0.5. Variant U3A G18A U19C C27G C61A U64G has a yeast fitness of no more than 0.5. In the case of U3C A40U A69U, the yeast fitness is reported as 0.755. With U3A A43U the yeast fitness was 0.929. For U3A A43C, the yeast fitness was 0.883. Variant U3A G17C A20C U28A has a yeast fitness of no more than 0.5. U3C A15C A20G gave a yeast fitness of no more than 0.5. U3A A42G G52C A57G gave a yeast fitness of no more than 0.5. For U3A G25C U47A, the yeast fitness was 0.547. In the case of U3A G68A, the yeast fitness is reported as 0.854. Variant U3C A15C G38A U54A A57U has a yeast fitness of no more than 0.5. U3C C5A C34U U35A C49A U54A showed a yeast fitness of no more than 0.5. In the case of U3A C31G A40U G41U, the yeast fitness is reported as no more than 0.5. Work on U3A U19A C46A G56A yielded a yeast fitness of 0.564. In the case of U3A U7G C29G C49U, the yeast fitness is reported as no more than 0.5. U3C C5G U19G C31A C46A showed a yeast fitness of 0.663. With U3A C30U U59A A69C the yeast fitness was no more than 0.5. U3A A42C A65U C66U G67C gave a yeast fitness of 0.569. U3A G10A U19A A42G U64A showed a yeast fitness of no more than 0.5. Variant U3A C4U C5U has a yeast fitness of 0.594. Variant U3A C24G C29A G50C A57C C66U has a yeast fitness of no more than 0.5. In the case of U3C A14G C22A C27G G39C C62G, the yeast fitness is reported as no more than 0.5. With U3A C31U A40C the yeast fitness was 0.566. Variant U3A U53C has a yeast fitness of 0.668. U3A C4U U7A C24U C61A C62G A65G showed a yeast fitness of no more than 0.5. In the case of U3C A20G U59C A69C, the yeast fitness is reported as 0.79. For U3A C31G G67U, the yeast fitness was 0.542. Work on U3A C30G C55U A70U yielded a yeast fitness of no more than 0.5. For U3A C31U A57U, the yeast fitness was 0.598. In the case of U3A U8A C27G, the yeast fitness is reported as no more than 0.5. With U3A G6C A37U G58A the yeast fitness was 0.524. Variant U3C A40G C46A A69C has a yeast fitness of 0.706. U3A C5A G6C C11U A15G U16A U26G C60G C61U gave a yeast fitness of no more than 0.5. Variant U3A C31G A43U has a yeast fitness of 0.597. U3A G9A C30A A42U C49U U59C A69C showed a yeast fitness of no more than 0.5. In the case of U3C A21U C66G, the yeast fitness is reported as no more than 0.5. With U3C C5G G38A the yeast fitness was no more than 0.5. Work on U3A C4G G6A U26G C66U yielded a yeast fitness of no more than 0.5. In the case of U3C A14C A21G C22U A37U C49A C60G, the yeast fitness is reported as no more than 0.5. With U3C A21U the yeast fitness was 0.642. Variant U3A C31U A40C A70G has a yeast fitness of no more than 0.5. For U3A C5G C11U C24A C30U A70G, the yeast fitness was no more than 0.5. U3C A20C G23C showed a yeast fitness of no more than 0.5. U3A U7G gave a yeast fitness of 0.734. For U3A C11G U28A G41C G58C, the yeast fitness was no more than 0.5. Variant U3A C62U U64C has a yeast fitness of 0.77. Work on U3C A20G C33U A40G C62G A70U yielded a yeast fitness of no more than 0.5. U3A C4A A21U gave a yeast fitness of no more than 0.5. U3C A14U showed a yeast fitness of 0.639. U3C A14G showed a yeast fitness of 0.917. With U3A U16C C46U the yeast fitness was 0.631. In the case of U3A U13C C29A A43G G67C, the yeast fitness is reported as 0.595. For U3C C5G A21U A42C, the yeast fitness was no more than 0.5. For U3A G10C A36U A40C C60G, the yeast fitness was 0.569. U3A U32G G63C C66U showed a yeast fitness of no more than 0.5. For U3C A37U, the yeast fitness was 0.806. In the case of U3C A37G, the yeast fitness is reported as 0.784. U3A C5A G17A C22U C66U gave a yeast fitness of 0.531. In the case of U3C A15U U16C C34U A43G, the yeast fitness is reported as no more than 0.5. In the case of U3A C11U C55G A65C, the yeast fitness is reported as no more than 0.5. U3A C33U A45U gave a yeast fitness of 0.834. In the case of U3A U13C A69U, the yeast fitness is reported as 0.72. With U3A G6A G12A A20G C22G U26A G48C G68U the yeast fitness was no more than 0.5. Variant U3A G17C A20C U28A C46A C61A has a yeast fitness of no more than 0.5. Work on U3C A14G C30U A45C C46G A69C yielded a yeast fitness of no more than 0.5. In the case of U3A C34U C49A G52A, the yeast fitness is reported as 0.622. For U3A C4A G18C C34U A36G G63C, the yeast fitness was no more than 0.5. U3A U19C C29A A36U showed a yeast fitness of no more than 0.5. With U3A G6U G12C C22A the yeast fitness was no more than 0.5. U3A G12C A21C A36C showed a yeast fitness of no more than 0.5. In the case of U3C A21U A37G G44A G63A, the yeast fitness is reported as no more than 0.5. With U3C C4U A15G U26A U32A the yeast fitness was 0.571. For U3A C27G A43C, the yeast fitness was no more than 0.5. With U3A C5A A45C G50C the yeast fitness was no more than 0.5. U3C A21G C34G A69C showed a yeast fitness of no more than 0.5. Variant U3C A15C A36C U47A C62G has a yeast fitness of no more than 0.5. U3A A42U showed a yeast fitness of 0.846. U3A C4U C5U G48C C49A G67C A70U showed a yeast fitness of 0.663. With U3A U35A A42C the yeast fitness was 0.629. U3A G12A A15G C24U A45U showed a yeast fitness of no more than 0.5. For U3A U26C U59C, the yeast fitness was no more than 0.5. In the case of U3C A15G C29A A40U C55G C61G, the yeast fitness is reported as no more than 0.5. Work on U3A C24U U53A yielded a yeast fitness of 0.548. U3A C22G C29U G63A gave a yeast fitness of no more than 0.5. Work on U3A U54A G56C yielded a yeast fitness of 0.767. Variant U3A U28A has a yeast fitness of 0.865. In the case of U3A C30G A45G C46G G52C G68C, the yeast fitness is reported as no more than 0.5. In the case of U3A C34U, the yeast fitness is reported as 0.735. Variant U3C A20U G68U A69G has a yeast fitness of 0.99. Work on U3A C46U G48A C55U U59A yielded a yeast fitness of no more than 0.5. With U3A U32G G56A G68U A69U the yeast fitness was no more than 0.5. Variant U3A C5U A14G C34G A43C has a yeast fitness of no more than 0.5. U3A C5G C24A C30U A70G gave a yeast fitness of no more than 0.5. Work on U3C C4U U35C A70U yielded a yeast fitness of 0.544. U3C A21U G50C A65U showed a yeast fitness of no more than 0.5. With U3A C5G U7C U35A A40U C46G U53A G68C the yeast fitness was no more than 0.5. With U3A G9A C29G the yeast fitness was 0.585. For U3A A70G, the yeast fitness was 1. U3A G18A C22U showed a yeast fitness of no more than 0.5. For U3A C24G C60G, the yeast fitness was 0.645. Variant U3C A40U C49A A70U has a yeast fitness of no more than 0.5. In the case of U3A G52A, the yeast fitness is reported as 0.764. U3C A40G C46A C62G A69U gave a yeast fitness of no more than 0.5. Variant U3C A20U A70C has a yeast fitness of 0.59. Variant U3A C11G A14C C62U G67C has a yeast fitness of no more than 0.5. Variant U3A G12C G58A C66U has a yeast fitness of no more than 0.5. For U3A G6A G25C A43C, the yeast fitness was 0.614. U3A U7C A15U G23C C27U G52A gave a yeast fitness of no more than 0.5. With U3C A37G A70U the yeast fitness was 0.568. Variant U3A C4A A21U G56C G58A has a yeast fitness of no more than 0.5. With U3A C5G U13G G39C A70C the yeast fitness was no more than 0.5.
